Active and inactive are the calls of the source. The calls are words filed in the database; no cut-off is given here.
Columns and labels:
[1] = target: T1, Matrilysin (Homo sapiens) (UniProt P09237); assay: Inhibition of human recombinant MMP-7 at 50 uM by fluorescence spectrophotometric analysis relative to control
T1 sequence (whole entry): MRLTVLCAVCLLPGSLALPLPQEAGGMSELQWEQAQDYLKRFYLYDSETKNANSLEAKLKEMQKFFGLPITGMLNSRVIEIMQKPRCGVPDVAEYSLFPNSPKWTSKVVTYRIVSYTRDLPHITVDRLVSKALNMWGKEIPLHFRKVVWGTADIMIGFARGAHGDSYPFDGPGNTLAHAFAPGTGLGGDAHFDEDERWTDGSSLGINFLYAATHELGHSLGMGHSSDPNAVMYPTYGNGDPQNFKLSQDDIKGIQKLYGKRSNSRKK

[2] = target: T2, Matrix metalloproteinase-14 (Homo sapiens, UniProt P50281); assay: Inhibition of human recombinant MMP-14 catalytic domain using MOCAcPLGLA2pr(Dnp)AR-NH2 as substrate by fluorescence spectrophotometric analysis
[3] = target: MMP-2/MMP-9 (Homo sapiens) (UniProt P08253+P14780); assay: Selectivity ratio of Ki for human recombinant MMP-9 catalytic domain to Ki for human recombinant MMP-2
[4] = target: T3, Interstitial collagenase (Homo sapiens) (UniProt P03956); assay: Inhibition of human recombinant MMP-1 catalytic domain at 50 uM by fluorescence spectrophotometric analysis relative to control
T3 sequence (whole entry): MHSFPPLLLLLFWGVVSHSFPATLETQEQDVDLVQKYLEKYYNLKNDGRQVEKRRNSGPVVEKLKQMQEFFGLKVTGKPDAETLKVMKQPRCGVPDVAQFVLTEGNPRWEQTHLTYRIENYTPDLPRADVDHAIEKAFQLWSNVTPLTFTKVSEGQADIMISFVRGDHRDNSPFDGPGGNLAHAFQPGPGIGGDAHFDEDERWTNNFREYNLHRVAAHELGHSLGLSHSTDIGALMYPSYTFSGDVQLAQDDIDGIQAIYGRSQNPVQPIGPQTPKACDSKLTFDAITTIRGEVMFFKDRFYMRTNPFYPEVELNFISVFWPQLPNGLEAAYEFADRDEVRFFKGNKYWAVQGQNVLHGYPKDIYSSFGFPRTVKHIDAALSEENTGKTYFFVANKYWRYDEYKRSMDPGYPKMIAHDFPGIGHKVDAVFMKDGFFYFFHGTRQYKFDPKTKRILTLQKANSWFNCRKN

[5] = target: 72 kDa type IV collagenase (Homo sapiens, UniProt P08253); assay: Inhibition of human recombinant MMP-2 using MOCAcPLGLA2pr(Dnp)AR-NH2 as substrate by fluorescence spectrophotometric analysis
[6] = target: Stromelysin-1 (Homo sapiens) (UniProt P08254); assay: Inhibition of human recombinant MMP-3 catalytic domain at 50 uM by fluorescence spectrophotometric analysis relative to control
Liver = assay: Metabolic stability in rat liver S9 fraction assessed as formation of 4-(4-(thiiran-2-ylmethylsulfonyl)phenoxy)phenol after 5 mins by reversed-phase LC/MS analysis; type: ADME, subcellular; conditions: s9, 5 min
Summary of the method: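 Male rat liver S9 (1.0 mg) incubated with 10 μM compound (final) and 0.5 mM NADPH (final) in 50 mM potassium phosphate, pH 7.4, 37 °C. Aliquots taken at several time points. Reactions quenched with one volume acetonitrile containing internal standard, centrifuged, supernatant run on reversed-phase UPLC/ESI-MRM. Quantified by peak area ratio to internal standard.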

[7] = target: T4, Matrix metalloproteinase-9 (Homo sapiens, UniProt P14780); assay: Inhibition of human recombinant MMP-9 catalytic domain using MOCAcPLGLA2pr(Dnp)AR-NH2 as substrate by fluorescence spectrophotometric analysis
[8] = target: T2, Matrix metalloproteinase-14; assay: Inhibition of human recombinant MMP-14 catalytic domain using MOCAcPLGLA2pr(Dnp)AR-NH2 as substrate at 50 uM by fluorescence spectrophotometric analysis relative to control
Homo sapiens = organism: Homo sapiens; assay: Selectivity ratio of Ki for human recombinant MMP-8 catalytic domain to Ki for human recombinant MMP-2
[9] = target: T4, Matrix metalloproteinase-9; assay: Inhibition of human recombinant MMP-9 catalytic domain using MOCAcPLGLA2pr(Dnp)AR-NH2 as substrate at 50 uM by fluorescence spectrophotometric analysis relative to control
[10] = target: MMP-2/MMP-14 (Homo sapiens) (UniProt P50281+P08253); assay: Selectivity ratio of Ki for human recombinant MMP-14 catalytic domain to Ki for human recombinant MMP-2
[11] = target: Stromelysin-1 (Homo sapiens) (UniProt P08254); assay: Inhibition of human recombinant MMP-3 catalytic domain at 30 uM by fluorescence spectrophotometric analysis relative to control

72 kDa type IV collagenase, sequence (P08253 whole entry, the tested form may be a part): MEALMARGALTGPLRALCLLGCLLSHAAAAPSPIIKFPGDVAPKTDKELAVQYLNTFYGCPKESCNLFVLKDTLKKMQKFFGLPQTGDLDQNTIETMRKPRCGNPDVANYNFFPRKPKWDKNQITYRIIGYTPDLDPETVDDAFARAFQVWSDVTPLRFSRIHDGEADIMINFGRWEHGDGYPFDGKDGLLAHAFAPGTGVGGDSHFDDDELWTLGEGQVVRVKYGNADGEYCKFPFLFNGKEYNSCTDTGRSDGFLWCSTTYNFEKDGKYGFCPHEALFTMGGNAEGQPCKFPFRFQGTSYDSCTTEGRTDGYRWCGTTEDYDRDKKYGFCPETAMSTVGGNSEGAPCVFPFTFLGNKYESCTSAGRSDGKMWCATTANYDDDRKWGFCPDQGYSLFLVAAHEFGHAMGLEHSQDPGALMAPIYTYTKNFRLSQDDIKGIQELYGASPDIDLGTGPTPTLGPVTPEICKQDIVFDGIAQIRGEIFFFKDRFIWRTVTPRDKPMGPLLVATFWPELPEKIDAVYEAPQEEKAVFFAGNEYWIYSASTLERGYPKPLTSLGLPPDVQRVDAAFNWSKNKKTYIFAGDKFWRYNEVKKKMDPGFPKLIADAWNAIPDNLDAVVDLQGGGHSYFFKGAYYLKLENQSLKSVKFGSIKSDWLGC
T4 sequence (P14780 whole entry, the tested form may be a part): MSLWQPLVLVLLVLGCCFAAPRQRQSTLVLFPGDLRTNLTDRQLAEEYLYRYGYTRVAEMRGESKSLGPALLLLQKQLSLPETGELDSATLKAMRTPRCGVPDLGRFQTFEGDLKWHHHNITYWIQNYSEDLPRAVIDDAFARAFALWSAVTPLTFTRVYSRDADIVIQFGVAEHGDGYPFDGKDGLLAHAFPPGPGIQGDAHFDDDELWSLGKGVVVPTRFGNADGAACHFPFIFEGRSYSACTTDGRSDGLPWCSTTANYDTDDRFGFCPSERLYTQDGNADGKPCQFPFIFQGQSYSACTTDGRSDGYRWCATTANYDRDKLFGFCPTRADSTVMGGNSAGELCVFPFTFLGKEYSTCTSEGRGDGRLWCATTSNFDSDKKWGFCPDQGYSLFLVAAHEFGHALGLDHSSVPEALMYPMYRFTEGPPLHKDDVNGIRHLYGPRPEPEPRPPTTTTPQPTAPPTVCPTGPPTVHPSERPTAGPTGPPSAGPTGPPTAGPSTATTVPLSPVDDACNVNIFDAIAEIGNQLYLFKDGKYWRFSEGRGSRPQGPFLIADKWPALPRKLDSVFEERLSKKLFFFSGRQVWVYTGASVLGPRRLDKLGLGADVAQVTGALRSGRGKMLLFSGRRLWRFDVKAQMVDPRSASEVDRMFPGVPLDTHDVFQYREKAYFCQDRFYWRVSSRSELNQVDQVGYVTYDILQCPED

Which inhibition [1] does the source give for `CCOC(=O)Oc1ccc(Oc2ccc(S(=O)(=O)CC3CS3)cc2)cc1` (centres undefined) here?
Its inhibition is 9%.

And the Ki [2]?
The Ki was 2700 nM.

What about the Ratio Ki [3] of the same compound?
The Ratio Ki was 2.

And the inhibition [4]?
The inhibition was “inactive”.

And the Ki [5]?
Its Ki is 230 nM.

And the inhibition [6]?
Its inhibition is 39%.

What about the Stability (Liver) of the same compound?
Its Stability is “Unstable”.

With `CC(C)OC(=O)Oc1ccc(Oc2ccc(S(=O)(=O)CC3CS3)cc2)cc1` (centres undefined) as the compound, how does the inhibition [1] read?
The inhibition was 13%.

And the Ki [2]?
The Ki was 3000 nM.

And the Ratio Ki [3]?
Its Ratio Ki is 2.

What about the inhibition [4] of the same compound?
Its inhibition is “inactive”.

What about the Ki [7] of the same compound?
Its Ki is 1300 nM.

And the Ki [5]?
The Ki was 480 nM.

What about the inhibition [6] of the same compound?
The inhibition was 9%.

`CC(C)NC(=O)Nc1ccc(Oc2ccc(S(=O)(=O)CC3CS3)cc2)cc1` (centres undefined) was tested. Which inhibition [1] did it give?
The inhibition was 6%.

What about the inhibition [8] of the same compound?
Its inhibition is 37%.

And the Ratio Ki [3]?
Its Ratio Ki is 20.

And the Ratio Ki (Homo sapiens)?
Its Ratio Ki is 20.

And the inhibition [9]?
Its inhibition is 26%.

And the inhibition [4]?
Its inhibition is “inactive”.

And the Ratio Ki [10]?
The Ratio Ki was 20.

And the Ki [5]?
The Ki was 420 nM.

And the inhibition [6]?
The inhibition was 4%.

Which inhibition [1] does the source give for `CCCNC(=O)Nc1ccc(Oc2ccc(S(=O)(=O)CC3CS3)cc2)cc1` (centres undefined) here?
Its inhibition is “inactive”.

And the inhibition [8]?
Its inhibition is 8%.

What about the Ratio Ki [3] of the same compound?
The Ratio Ki was 20.

And the Ratio Ki (Homo sapiens)?
The Ratio Ki was 20.

And the inhibition [9]?
The inhibition was 7%.

What about the inhibition [4] of the same compound?
The inhibition was “inactive”.

And the Ratio Ki [10]?
Its Ratio Ki is 20.

What about the Ki [5] of the same compound?
Its Ki is 560 nM.

And the inhibition [6]?
Its inhibition is 18%.

How did the inhibition [1] turn out when `COC(=O)Oc1ccc(Oc2ccc(S(=O)(=O)CC3CS3)cc2)cc1` (centres undefined) was run?
Its inhibition is 11%.

And the Ki [2]?
Its Ki is 2400 nM.

And the Ratio Ki [3]?
Its Ratio Ki is 2.

What about the inhibition [4] of the same compound?
Its inhibition is 7%.

And the Ki [7]?
The Ki was 230 nM.

What about the Ki [5] of the same compound?
The Ki was 160 nM.

And the inhibition [11]?
The inhibition was 31%.

For `CCCNC(=O)Oc1ccc(Oc2ccc(S(=O)(=O)CC3CS3)cc2)cc1` (centres undefined), which inhibition [1] is on record?
The inhibition was 2%.

And the Ki [2]?
The Ki was 27000 nM.

And the Ratio Ki [3]?
Its Ratio Ki is 20.

What about the Ratio Ki (Homo sapiens) of the same compound?
The Ratio Ki was 20.

And the inhibition [4]?
Its inhibition is “inactive”.

And the Ki [7]?
Its Ki is 52000 nM.

And the Ratio Ki [10]?
The Ratio Ki was 20.

What about the Ki [5] of the same compound?
Its Ki is 760 nM.

And the inhibition [6]?
Its inhibition is 38%.

What does the source list for `CNC(=O)Nc1ccc(Oc2ccc(S(=O)(=O)CC3CS3)cc2)cc1` (centres undefined)?
inhibition [1]: 8%; Ki [2]: 19000 nM; Ratio Ki [3]: 20; Ratio Ki (Homo sapiens): 20; inhibition [4]: inactive; Ki [7]: 9900 nM; Ratio Ki [10]: 20; Ki [5]: 240 nM; inhibition [6]: 21%

Which inhibition [1] does the source give for `CC(C)OC(=O)Nc1ccc(Oc2ccc(S(=O)(=O)CC3CS3)cc2)cc1` (centres undefined) here?
Its inhibition is “inactive”.

And the Ki [2]?
Its Ki is 2500 nM.

What about the Ratio Ki [3] of the same compound?
Its Ratio Ki is 2.

What about the inhibition [4] of the same compound?
The inhibition was “inactive”.

And the Ki [7]?
Its Ki is 2700 nM.

And the Ki [5]?
Its Ki is 680 nM.

What about the inhibition [6] of the same compound?
Its inhibition is “inactive”.
